pEC50: −log10 of the molar value. Active and inactive are the calls of the source. No cut-off for these calls is given here.
Key:
[1] = target: GABA-A receptor; alpha-2/beta-3/gamma-2 (Homo sapiens) (UniProt P18507+P28472+P47869); assay: Activation of human GABAA alpha-2-beta-3-gamma-2L receptor expressed in Xenopus oocytes assessed as modulation of GABA-induced current by measuring ratio of I/Imax current by two-electrode voltage-clamp method; conditions: Oocyte
[2] = target: T1, Neuronal acetylcholine receptor; alpha4/beta2 (Homo sapiens) (UniProt P17787+P43681); assay: Activity at human nAChR alpha4beta2 expressing Xenopus oocytes assessed as stimulation of nicotine-induced current at 10 uM by two-electrode voltage-clamp method; format: cell-based; conditions: Oocyte
Procedure, shortened: (§1)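 Oocytes injected with 0.005–50 ng mRNA per subunit (α4β2 and α3β4 at 1:1; α1β1γδ at 1:1:1:1; α7 and 5-HT3A single). Two-electrode voltage clamp at −70 mV, 3–14 days post-injection. Ca²⁺-free Ringer's with BaCl₂ replacing Ca²⁺ (pH 7.4) to limit Ca²⁺-activated Cl⁻ currents. Rapid linear-array application. Current expressed as I/I_max; concentration–effect data fit to a four-parameter logistic. For α7, agonist was fixed at EC₅.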

[3] = target: T2, GABA-A receptor; alpha-2/beta-3/gamma-2 (Homo sapiens, UniProt P18507+P28472+P47869); assay: Activation of human GABAA alpha-2-beta-3-gamma-2L receptor expressed in Xenopus oocytes assessed as modulation of GABA-induced current by two-electrode voltage-clamp method
T2 sequence (P18507 whole entry): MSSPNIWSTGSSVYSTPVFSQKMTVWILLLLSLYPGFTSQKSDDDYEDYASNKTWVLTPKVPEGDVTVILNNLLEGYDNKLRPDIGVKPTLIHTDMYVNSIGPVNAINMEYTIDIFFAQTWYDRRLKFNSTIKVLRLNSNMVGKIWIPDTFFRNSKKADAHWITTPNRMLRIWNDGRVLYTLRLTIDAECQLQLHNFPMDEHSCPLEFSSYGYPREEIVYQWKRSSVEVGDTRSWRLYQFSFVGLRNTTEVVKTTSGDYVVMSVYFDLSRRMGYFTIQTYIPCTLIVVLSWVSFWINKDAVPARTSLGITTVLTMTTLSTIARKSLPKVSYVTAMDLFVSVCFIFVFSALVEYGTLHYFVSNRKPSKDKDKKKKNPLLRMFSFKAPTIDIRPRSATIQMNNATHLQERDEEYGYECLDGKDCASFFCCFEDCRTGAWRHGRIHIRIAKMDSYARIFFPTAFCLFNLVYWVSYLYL
T2 sequence (P28472 whole entry): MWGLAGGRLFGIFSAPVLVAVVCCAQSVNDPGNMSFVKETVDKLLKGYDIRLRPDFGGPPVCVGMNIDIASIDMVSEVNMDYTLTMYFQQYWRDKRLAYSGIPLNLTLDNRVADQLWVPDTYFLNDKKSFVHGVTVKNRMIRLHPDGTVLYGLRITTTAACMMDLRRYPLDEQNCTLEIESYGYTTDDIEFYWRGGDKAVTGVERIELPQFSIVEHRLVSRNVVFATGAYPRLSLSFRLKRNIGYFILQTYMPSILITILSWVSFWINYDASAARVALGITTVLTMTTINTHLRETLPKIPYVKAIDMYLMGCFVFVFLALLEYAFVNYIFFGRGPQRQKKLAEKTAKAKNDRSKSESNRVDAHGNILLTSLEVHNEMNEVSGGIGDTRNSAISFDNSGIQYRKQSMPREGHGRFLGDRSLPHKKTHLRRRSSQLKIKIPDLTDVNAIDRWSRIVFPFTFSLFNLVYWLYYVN
T2 sequence (P47869 whole entry): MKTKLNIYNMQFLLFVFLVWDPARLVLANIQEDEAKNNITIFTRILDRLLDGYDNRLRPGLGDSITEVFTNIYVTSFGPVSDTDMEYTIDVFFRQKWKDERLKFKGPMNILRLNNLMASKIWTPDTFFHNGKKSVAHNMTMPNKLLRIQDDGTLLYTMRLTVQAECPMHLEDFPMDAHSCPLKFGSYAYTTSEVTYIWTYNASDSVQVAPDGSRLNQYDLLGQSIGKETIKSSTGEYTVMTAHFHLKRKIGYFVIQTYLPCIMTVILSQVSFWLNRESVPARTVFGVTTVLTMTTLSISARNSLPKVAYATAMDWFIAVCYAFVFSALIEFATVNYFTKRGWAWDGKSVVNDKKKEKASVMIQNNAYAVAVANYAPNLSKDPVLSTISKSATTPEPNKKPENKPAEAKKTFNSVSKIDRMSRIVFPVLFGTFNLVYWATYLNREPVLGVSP

[4] = target: T3, Neuronal acetylcholine receptor subunit alpha-7 (Homo sapiens, UniProt P36544); assay: Activation of human alpha-7 nAChR expressed in Xenopus oocytes assessed as modulation of nicotine-induced current by measuring ratio of I/Imax current by two-electrode voltage-clamp method; format: cell-based; conditions: Oocyte
T3 sequence (P36544 whole entry): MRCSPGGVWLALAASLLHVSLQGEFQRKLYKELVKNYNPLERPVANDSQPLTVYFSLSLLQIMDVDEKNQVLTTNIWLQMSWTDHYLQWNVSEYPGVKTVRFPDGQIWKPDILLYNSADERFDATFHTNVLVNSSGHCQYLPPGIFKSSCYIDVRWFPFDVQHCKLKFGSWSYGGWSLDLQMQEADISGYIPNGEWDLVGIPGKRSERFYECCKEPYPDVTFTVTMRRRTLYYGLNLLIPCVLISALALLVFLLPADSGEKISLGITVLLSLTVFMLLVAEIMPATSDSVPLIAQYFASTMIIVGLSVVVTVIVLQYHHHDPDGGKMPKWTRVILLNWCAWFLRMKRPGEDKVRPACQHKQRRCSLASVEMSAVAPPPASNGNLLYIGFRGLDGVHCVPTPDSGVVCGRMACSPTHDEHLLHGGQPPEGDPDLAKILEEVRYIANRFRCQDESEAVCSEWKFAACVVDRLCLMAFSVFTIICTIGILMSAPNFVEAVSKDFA
Procedure, shortened: as §1

[5] = target: T4, 5-hydroxytryptamine receptor 3A (Homo sapiens) (UniProt P46098); assay: Activity at human 5HT3A receptor expressed in Xenopus oocytes assessed as stimulation of […] current at 10 uM by two-electrode voltage-clamp method; format: cell-based; conditions: Oocyte
T4 sequence (whole entry): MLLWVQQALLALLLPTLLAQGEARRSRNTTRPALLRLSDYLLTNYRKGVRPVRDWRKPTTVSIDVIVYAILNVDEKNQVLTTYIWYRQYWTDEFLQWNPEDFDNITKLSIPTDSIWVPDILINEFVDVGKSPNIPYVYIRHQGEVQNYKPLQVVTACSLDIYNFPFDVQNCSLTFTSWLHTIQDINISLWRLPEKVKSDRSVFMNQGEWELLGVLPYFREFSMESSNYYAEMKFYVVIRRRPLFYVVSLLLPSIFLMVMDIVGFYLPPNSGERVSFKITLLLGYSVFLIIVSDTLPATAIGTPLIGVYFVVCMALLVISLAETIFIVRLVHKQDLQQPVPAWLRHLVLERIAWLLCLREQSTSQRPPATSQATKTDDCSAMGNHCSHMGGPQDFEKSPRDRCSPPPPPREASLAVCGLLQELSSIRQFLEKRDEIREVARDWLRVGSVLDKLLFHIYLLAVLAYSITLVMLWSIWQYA
Procedure, shortened: as §1

[6] = target: T3, Neuronal acetylcholine receptor subunit alpha-7; assay: Activation of human alpha-7 nAChR expressed in Xenopus oocytes assessed as modulation of nicotine-induced current by two-electrode voltage-clamp method; format: cell-based, Oocyte
Procedure, shortened: as §1

[7] = target: T1, Neuronal acetylcholine receptor; alpha4/beta2 (Homo sapiens); assay: Activation of human nAChR alpha-4-beta-2 expressed in Xenopus oocytes assessed as modulation of nicotine-induced current by measuring ratio of I/Imax current by two-electrode voltage-clamp method; format: cell-based; conditions: Oocyte
Procedure, shortened: as §1

Ratio [1]: 0.93
Activity [2]: inactive
pEC50 [3]: 6.70
Ratio [4]: 0.86
Activity [5]: inactive
pEC50 [6]: 5.74
Activity [7]: inactive
SMILES: CCOC(=O)/C(=C\Nc1ccc(OCC)cc1)C(=O)c1ccccc1Cl

From ChEMBL document CHEMBL1142221, “Nootropic alpha7 nicotinic receptor allosteric modulator derived from GABAA receptor modulators” (Proc Natl Acad Sci U S A, 2007)
